Assays:
HepG2 = assay: Anticancer activity against human HepG2 cells assessed as cell growth inhibition measured after 48 hrs by MTT assay; format: functional, cell-based; conditions: HepG2, 48 h
Method in brief: (§1)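 MTT test on ATCC lines grown in RPMI with 10% FBS and antibiotic/antimycotic at 37 °C in 5% CO₂. Cells were seeded at 4 x 10^3/well and treated for 48 h at 2.5, 5, 10 and 20 µM, from DMSO stocks diluted in medium. MTT (10 mg/mL stock) was then added for 3 h and absorbance read at 540 nm. IC50 derived; three independent experiments.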

B16-F10 = assay: Anticancer activity against mouse B16-F10 cells assessed as cell growth inhibition measured after 48 hrs by MTT assay; format: functional, cell-based; conditions: B16-F10, 48 h; method in brief: as §1
HEK293 = assay: Cytotoxicity against human HEK293 cells assessed as cell growth inhibition measured after 48 hrs by MTT assay; format: cell-based; conditions: HEK293, 48 h; method in brief: as §1
MDA-MB-231 = assay: Anticancer activity against human MDA-MB-231 cells assessed as cell growth inhibition measured after 48 hrs by MTT assay; format: functional, cell-based; conditions: MDA-MB-231, 48 h; method in brief: as §1
MCF7 = assay: Anticancer activity against human MCF-7 cells assessed as cell growth inhibition measured after 48 hrs by MTT assay; format: functional, cell-based; conditions: MCF7, 48 h; method in brief: as §1

IC50 (HepG2)	IC50 (B16-F10)	IC50 (MDA-MB-231)	IC50 (MCF7)	SMILES	IC50 (HEK293)
3.41 µM	5.61 µM	6.78 µM	9.96 µM	COC(=O)c1c(-c2cc(O)c3c(c2)C(=O)c2cccc(O)c2C3=O)nn(-c2ccccc2)c1C(=O)OC	8.86 µM
12.3 µM	2.22 µM	21.7 µM	3.18 µM	CCOC(=O)c1c(-c2cc(O)c3c(c2)C(=O)c2cccc(O)c2C3=O)nn(-c2ccccc2)c1C(=O)OCC	4.56 µM
2.6 µM	5.4 µM	1.85 µM	7.26 µM	CCOC(=O)c1c(-c2cc(O)c3c(c2)C(=O)c2cccc(O)c2C3=O)nn(-c2cccc(F)c2)c1C(=O)OCC	1.93 µM
3.46 µM	3.34 µM	1.49 µM	4.66 µM	COC(=O)c1c(-c2cc(O)c3c(c2)C(=O)c2cccc(O)c2C3=O)nn(-c2ccccc2C)c1C(=O)OC	5.01 µM

The remaining lines, values behind:

SMILES	IC50 (HepG2)	IC50 (B16-F10)	IC50 (MDA-MB-231)	IC50 (MCF7)	IC50 (HEK293)
CCOC(=O)c1c(-c2cc(O)c3c(c2)C(=O)c2cccc(O)c2C3=O)nn(-c2ccc(Cl)cc2)c1C(=O)OCC	2.16 µM	3.9 µM	6.2 µM	3.96 µM	1.09 µM
CCOC(=O)c1c(-c2cc(O)c3c(c2)C(=O)c2cccc(O)c2C3=O)nn(-c2ccc(OC(F)(F)F)cc2)c1C(=O)OCC	6.23 µM	3.35 µM	3.96 µM	3.58 µM	9.76 µM
CCOC(=O)c1c(-c2cc(O)c3c(c2)C(=O)c2cccc(O)c2C3=O)nn(-c2ccc(OC)cc2)c1C(=O)OCC	5.68 µM	2.15 µM	4.7 µM	3.86 µM	10.1 µM
CCOC(=O)c1c(-c2cc(O)c3c(c2)C(=O)c2cccc(O)c2C3=O)nn(-c2cccc(C)c2)c1C(=O)OCC	1.15 µM	3.46 µM	0.99 µM	6.35 µM	1.12 µM
CCOC(=O)c1c(-c2cc(O)c3c(c2)C(=O)c2cccc(O)c2C3=O)nn(-c2ccc(C)c(C)c2)c1C(=O)OCC	1 µM	1.85 µM	0.9 µM	1.04 µM	1.03 µM
